Measurements published in ChEMBL document CHEMBL1671645, “Pharmacokinetics and absorption of posaconazole oral suspension under various gastric conditions in healthy volunteers” (Antimicrob Agents Chemother, 2009).

What was measured:
[1] = Cmax in fasted healthy human plasma at 400 mg administered as single dose suspension coadministered with acidic carbonated beverage; type: ADME, organism-based; set-up: dose 400 mg
Procedure, shortened: (§1)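 This was a four-way crossover in 12 healthy subjects with 7–10 day washouts. Each took one fasting 400 mg oral suspension dose, with 12 oz ginger ale and/or esomeprazole 40 mg once each morning on days −2 to 1, with dosing on day 1. Plasma was sampled 0–168 h and measured by LC-MS/MS (LLOQ 5.00 ng/ml). Analysis was noncompartmental, with CL/F = dose/AUC_I and V/F = (CL/F)/K.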

[2] = Tmax in fasted healthy human at 400 mg administered as single dose suspension; type: ADME, organism-based; conditions: in vivo
Procedure, shortened: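 Single oral suspension dose in fasting healthy volunteers, alone, with 12 oz ginger ale, after esomeprazole 40 mg once each morning days −2 to 1, or both; four-way crossover, 7–10-day washout. EDTA plasma 0–168 h. LC-MS/MS (LLOQ 5.00 ng/ml). t1/2 = ln(2)/K from terminal log-linear regression; Tmax median.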

[3] = Apparent total body clearance in healthy human at 400 mg administered as single dose suspension coadministered with nutritional supplement and 10 mg metoclopramide; type: ADME, organism-based; conditions: in vivo, po
Procedure, shortened: (§2)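 A three-way crossover in 13 healthy subjects gave one 400 mg oral suspension dose with a nutritional supplement, either alone, with metoclopramide 10 mg orally three times daily on the day before and the day of dosing, or with a single 4 mg dose of loperamide. Plasma was taken 0–168 h for LC-MS/MS. Analysis was noncompartmental.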

[4] = Apparent volume of distribution in fasted healthy human at 400 mg administered as single dose suspension after 20 mins after consumption of high fat meal; type: ADME, organism-based; conditions: in vivo, po
Procedure, shortened: (§3)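 In a crossover of 12 healthy subjects, each took a single 400 mg oral suspension dose 5 min before, midway through (about 10 min into a 20-min meal), or 20 min after a high-fat meal of about 50 g fat. Plasma was drawn 0–168 h and measured by LC-MS/MS. Parameters are noncompartmental, with AUC to the last measurable time.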

[5] = Cmax in healthy human plasma at 400 mg administered as single dose suspension coadministered with nutritional supplement and 4 mg loperamide as two 2 mg tablets; type: ADME, organism-based; set-up: dose 400 mg; conditions: po
Procedure, shortened: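 Oral suspension (40 mg/ml) single dose with nutritional supplement plus loperamide 4 mg single dose, healthy volunteers, three-way crossover with 7–10-day washout. EDTA plasma drawn predose and 1–168 h postdose. LC-MS/MS assay (LLOQ 5.00 ng/ml). Noncompartmental parameters; Tmax reported as median (range).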

[6] = system: Homo sapiens; assay: Toxicity in healthy human assessed as adverse events at 400 mg BID, po administered as suspension for 7 days; type: organism-based; conditions: in vivo, 168 h
Procedure, shortened: (§4)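 Healthy volunteers monitored for adverse events, vital signs, clinical laboratory values and 12-lead ECG. Adverse events tabulated by body system or organ class and severity and summarized by treatment across the crossover regimens.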

[7] = system: Homo sapiens; assay: Toxicity in healthy human assessed as dizziness at 400 mg administered as single dose suspension coadministered with nutritional supplement and 10 mg metoclopramide; type: organism-based; conditions: in vivo
Procedure, shortened: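 Three-way randomized crossover in 13 healthy volunteers with a 7- to 10-day washout. Each period was one 400-mg oral posaconazole suspension dose with a nutritional supplement. Metoclopramide 10 mg was given orally three times daily on the day before and the day of dosing; loperamide was a single 4 mg. Safety was assessed from adverse events, tabulated by body system and severity per treatment.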

[8] = Apparent volume of distribution in fasted healthy human at 400 mg administered as single dose suspension coadministered with acidic carbonated beverage and proton pump inhibitor; type: ADME, organism-based; conditions: in vivo, read-out: Vc/F; procedure, shortened: as §1
[9] = Cmax in healthy human plasma at 400 mg administered as single dose suspension coadministered with nutritional supplement and 10 mg metoclopramide; type: ADME, organism-based; set-up: dose 400 mg; procedure, shortened: as §2
[10] = system: Homo sapiens; assay: Toxicity in healthy human assessed as adverse events at 400 mg administered as single dose suspension 5 mins before consumption of high fat meal; type: organism-based; conditions: in vivo; procedure, shortened: as §4
[11] = system: Homo sapiens; assay: Toxicity in healthy human assessed as headache at 200 mg QID, po administered as suspension for 7 days; type: organism-based; conditions: in vivo, 168 h
Procedure, shortened: (§5)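 Healthy volunteers (n = 12) took oral posaconazole suspension (40 mg/ml) for 7 days in a four-way randomized crossover with a 14- to 21-day washout. Subjects stayed fasted throughout, with nonfat snacks up to 800 cal/day allowed. Where given, Boost was taken with each dose. Safety covered adverse events, vital signs, clinical labs and 12-lead ECG, with AEs tabulated by body system and severity per treatment.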

[12] = system: Homo sapiens; assay: Toxicity in healthy human assessed as adverse events at 400 mg administered as single dose suspension coadministered with nutritional supplement and 4 mg loperamide as two 2 mg tablets; type: organism-based; conditions: in vivo; procedure, shortened: as §4
[13] = Cmax in fasted healthy human plasma at 200 mg QID, po administered as suspension for 7 days; type: ADME, organism-based; set-up: dose 200 mg, route oral
Procedure, shortened: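 Twelve healthy subjects took oral suspension for 7 days as 400 mg BID or 200 mg QID, either fasting or with a Boost-type nutritional supplement, in a crossover with 14–21 day washouts. Nonfat snacks of 800 cal/day or less were allowed. Plasma was sampled 0–168 h after the day-7 morning dose only and analysed by LC-MS/MS. AUC is AUC_τ, normalized to dose.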

[14] = Apparent total body clearance in fasted healthy human at 400 mg administered as single dose suspension 5 mins before consumption of high fat meal; type: ADME, organism-based; conditions: in vivo; procedure, shortened: as §3
[15] = system: Homo sapiens; assay: Toxicity in healthy human assessed as asthenia at 200 mg QID, po administered as suspension for 7 days coadministered with nutritional supplement; type: organism-based; conditions: in vivo, 168 h; procedure, shortened: as §4
[16] = Tmax in healthy human at 400 mg administered as single dose suspension coadministered with nutritional supplement; type: ADME, organism-based; conditions: in vivo
Procedure, shortened: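 Single oral suspension dose with nutritional supplement, alone or with metoclopramide 10 mg orally three times daily on the day before and the day of dosing; three-way crossover, 7–10-day washout. EDTA plasma predose to 168 h, LC-MS/MS (LLOQ 5.00 ng/ml). t1/2 = ln(2)/K from terminal slope; Tmax median.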

[17] = Apparent volume of distribution in healthy human at 400 mg administered as single dose suspension coadministered with nutritional supplement and 4 mg loperamide as two 2 mg tablets; type: ADME, organism-based; conditions: in vivo, po, read-out: Vc/F; procedure, shortened: as §2
[18] = Cmax in fasted healthy human plasma at 400 mg administered as single dose suspension after consumption of high fat meal; type: ADME, organism-based; set-up: dose 400 mg; procedure, shortened: as §3
[19] = system: Homo sapiens; assay: Toxicity in healthy human assessed as adverse events at 400 mg administered as single dose suspension coadministered with nutritional supplement; type: organism-based; conditions: in vivo; procedure, shortened: as §4
[20] = Tmax in fasted healthy human at 400 mg administered as single dose suspension 5 mins before consumption of high fat meal; type: ADME, organism-based; conditions: in vivo
Procedure, shortened: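 Single oral suspension dose in healthy volunteers while fasting, 5 min before, midway through (about 10 min into a 20-min meal), or 20 min after a high-fat meal (approx 50 g fat); four-way crossover, 7–10-day washout. Plasma 0–168 h by LC-MS/MS (LLOQ 5.00 ng/ml). t1/2 = ln(2)/K; Tmax median.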

[21] = system: Homo sapiens; assay: Toxicity in healthy human assessed as dizziness at 400 mg BID, po administered as suspension for 7 days coadministered with nutritional supplement; type: organism-based; conditions: in vivo, 168 h; procedure, shortened: as §5
[22] = AUC in fasted healthy human at 400 mg administered as single dose suspension after 20 mins after consumption of high fat meal; type: ADME, organism-based; set-up: dose 400 mg; conditions: plasma; procedure, shortened: as §3
[23] = Cmax in healthy human plasma at 400 mg administered as single dose suspension coadministered with nutritional supplement; type: ADME, organism-based; set-up: dose 400 mg; procedure, shortened: as §2
[24] = system: Homo sapiens; assay: Toxicity in healthy human assessed as adverse events at 400 mg administered as single dose suspension coadministered with proton pump inhibitor; type: organism-based; set-up: scale not given: the % may be the effect or the level left; conditions: in vivo; procedure, shortened: as §4

SMILES: CC[C@@H]([C@H](C)O)n1ncn(-c2ccc(N3CCN(c4ccc(OC[C@@H]5CO[C@@](Cn6cncn6)(c6ccc(F)cc6F)C5)cc4)CC3)cc2)c1=O [POSACONAZOLE]
- Cmax [1]: 286 ng/mL
- Tmax [2]: 5 h
- CL/F [3]: 993 mL/min
- Vd/F [4]: 757 L
- Cmax [5]: 294 ng/mL
- Activity [6]: 75%
- Activity [7]: 15%
- Vd/F [8]: 3920 L
- Cmax [9]: 232 ng/mL
- Activity [10]: 25%
- Activity [11]: 25%
- Activity [12]: 38%
- Cmax [13]: 2300 ng/mL
- CL/F [14]: 957 mL/min
- Activity [15]: 25%
- Tmax [16]: 5.5 h
- Vd/F [17]: 1750 L
- Cmax [18]: 544 ng/mL
- Activity [19]: 38%
- Tmax [20]: 7 h
- Activity [21]: 33%
- AUC at 20 min [22]: 21000 ng·h/mL
- Cmax [23]: 303 ng/mL
- Activity [24]: 25%
